Calls of active or inactive are those of the source. The rule behind the calls is not given here. Some results are limits rather than exact numbers.

A short description of test [1]: Cytotoxicity against chinese hamster R2(VC) cells after 96 hrs by CellTitre-Blue fluorescence assay. It is filed as functional, cell-based. Particulars: Cricetulus griseus. A digest of the protocol: (§1)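 CHO sublines were grown in FF-RPMI/DFBS; transfectants were maintained with G418. Cells were exposed to antifolate (0–1 μM) for 96 h at 37 °C with 2 nM LCV (RT16) or 25 nM LCV (R2/PCFT4). PC43-10 cells were grown in standard RPMI1640/DFBS instead. FRα specificity was tested by adding 200 nM folic acid. Viable cells were read by CellTiter-Blue fluorescence (ex 560/em 590), and IC50 was taken from dose–response curves; means of 3–10 experiments.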

The subject of test [2] is KB. Briefly: Cytotoxicity against human KB cells expressing human RFC/FRalpha/PCFT after 96 hrs by CellTitre-Blue fluorescence assay in presence of adenosine. It is filed as functional, cell-based. A digest of the protocol: (§2)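 KB cells were grown in FF-RPMI with DFBS and 2 nM LCV, exposed to antifolate (0–1 μM) for 96 h at 37 °C, and read by CellTiter-Blue fluorescence. IC50 was taken from dose–response curves relative to untreated cells. Protection arms added adenosine 60 μM, thymidine 10 μM, AICA 320 μM, or folic acid 200 nM. Means of 3–10 experiments.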

Test [3] has as its system R2. The test can be described thus: Cytotoxicity against chinese hamster R2 cells after 96 hrs by CellTitre-Blue fluorescence assay. Particulars: Cricetulus griseus, R2, 96 h.
Test [4] relates to KB. Briefly: Cytotoxicity against human KB cells expressing human RFC/FRalpha/PCFT after 96 hrs by CellTitre-Blue fluorescence assay in presence of AICA. It is filed as functional, cell-based. A digest of the protocol: as §2
A short description of test [5]: Cytotoxicity against chinese hamster RT16 cells expressing human FRalpha after 96 hrs by CellTitre-Blue fluorescence assay in presence of folic acid. It is filed as functional, cell-based. Particulars: Cricetulus griseus, RT16, 96 h. A digest of the protocol:
as §1

The test system of test [6] is KB. Briefly: Cytotoxicity against human KB cells expressing human RFC/FRalpha/PCFT after 96 hrs by CellTitre-Blue fluorescence assay in presence of thymidine. In kind it is functional, cell-based. A digest of the protocol: as §2
Test [7] concerns KB. Briefly: Cytotoxicity against human KB cells at 10 mM after 96 hrs by CellTitre-Blue fluorescence assay. It is filed as functional. Particulars: read-out: GI. A digest of the protocol: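 KB cells were exposed for 96 h at 37 °C to metformin (0–10 mM) or AICA (0–2 mM) in FF-RPMI/DFBS with 2 nM LCV. Growth was read by CellTiter-Blue fluorescence relative to drug-free cells.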

The target in test [8] is Bifunctional purine biosynthesis protein ATIC (Homo sapiens) (UniProt P31939). The test can be described thus: Inhibition of AICARFTase in human KB cells assessed as phosphorylated AMPK at 10 mM after 48 hrs by Western blot analysis. In kind it is cell-based. A digest of the protocol:
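KB cells were treated for 48 h with 10 μM thymidine, or with AMPK activators (metformin 10 mM, AICA 1 mM, AICAR 1 mM) against a water/DMSO vehicle. Cells were sonicated in 10 mM Tris-HCl pH 7.0 with protease/phosphatase inhibitors. 90 μg protein was run on 4–20% SDS gels and blotted for phospho-AMPK, total AMPK and β-actin, with infrared detection.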
On the technique in general: In western blotting, separated proteins are transferred to a membrane and probed.

The nature of test [9]: Cytotoxicity against chinese hamster PC43-10 cells expressing human RFC after 96 hrs by CellTitre-Blue fluorescence assay. It is filed as functional, cell-based. Particulars: Cricetulus griseus, PC43-10, 96 h. A digest of the protocol: as §1
For test [10], the target named is Folate receptor alpha (Homo sapiens) (UniProt P15328). Briefly: Displacement of [3H]folic acid from human FRalpha expressed in chinese hamster RT16 cells after 15 mins by scintillation counting analysis. In kind it is cell-based. A digest of the protocol:
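FRα-expressing RT16 CHO cells (~1.5 × 10^6) were grown as monolayers. Bound folates were stripped with ice-cold acetate buffer (pH 3.5), then neutralised with HEPES-buffered saline (pH 7.4). Cells were then competed with [3H]folic acid against graded unlabelled ligand. Bound label read by scintillation, normalised to Folin-phenol protein (pmol/mg). Relative affinity = inverse molar ratio for 50% displacement, folic acid set at 1. Three experiments.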
(Displacement assays read how much labelled ligand stays bound in the presence of the test substance.)

The test system of test [11] is R2. Briefly: Cytotoxicity against chinese hamster R2 cells expressing human PCFT4 after 96 hrs by CellTitre-Blue fluorescence assay. Particulars: R2, 96 h. In kind it is functional, cell-based, Cricetulus griseus.
The test system of test [12] is KB. The test can be described thus: Cell cycle arrest in human KB cells assessed as accumulation at G1/G0 phase at 1 uM after 96 hrs by propidium iodide staining-based flow cytometry (reference value: 67.4%). In kind it is functional. For orientation: A flow cytometer gives signals particle by particle.
Test [13] in a line: (§3) Inhibition of GARFTase in human KB cells assessed as incorporation of [14C]-glycine into [14C]-formyl GAR incubated 30 mins prior to [14C]-glycine addition measured after 16 hrs by radiometric assay in presence of azaserin. It is filed as cell-based. A digest of the protocol: (§4)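 KB cells were preincubated 1 h in folate- and glutamine-free medium with 2 nM LCV and a range of drug concentrations. Azaserine (4 μM final) was added for 30 min, then 2 mM glutamine and [14C(U)]glycine (0.1 mCi/L) for 16 h at 37 °C. TCA extracts were ether-washed and run on AG1×8 anion exchange. [14C]formyl GAR was measured per mg protein, and IC50 was set against DMSO controls; three experiments.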

Test [14] deals with KB. The description is as §3. In kind it is cell-based. A digest of the protocol: as §4
The test system of test [15] is KB. The test can be described thus: Induction of apoptosis in human KB cells assessed as early apoptotic cells at 1 uM after 96 hrs by Annexin V-FITC/7-AAD staining-based flow cytometry (reference value: 0.485%). It is filed as functional.
Test [16] deals with KB. The test can be described thus: Induction of apoptosis in human KB cells assessed as late apoptotic cells at 1 uM after 96 hrs by Annexin V-FITC/7-AAD staining-based flow cytometry (reference value: 2.09%). In kind it is functional.
Test [17] relates to KB. The test can be described thus: Cytotoxicity against human KB cells expressing human RFC/FRalpha/PCFT after 96 hrs by CellTitre-Blue fluorescence assay in presence of folic acid. It is filed as functional, cell-based. A digest of the protocol: as §2
Test [18] deals with KB. Briefly: Cell cycle arrest in human KB cells assessed as accumulation at S phase at 1 uM after 96 hrs by propidium iodide staining-based flow cytometry (reference value: 15.9%). In kind it is functional.
Test [19] relates to KB. Briefly: Induction of apoptosis in human KB cells assessed as necrotic cells at 1 uM after 96 hrs by Annexin V-FITC/7-AAD staining-based flow cytometry (RVB = 7.80%). In kind it is functional.
Test [20] deals with KB. Briefly: Cell cycle arrest in human KB cells assessed as accumulation at G1/G0 phase at 1 uM after 48 hrs by propidium iodide staining-based flow cytometry relative to control. In kind it is functional.
In test [21] the test system is KB. Briefly: Cytotoxicity against human KB cells expressing human RFC/FRalpha/PCFT assessed as depletion of ATP pools at 1 uM after 24 hrs by ion-pair HPLC analysis. It is filed as functional. A digest of the protocol: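 KB cells in FF-RPMI/10% DFBS with 2 mM glutamine and 2 nM LCV were exposed to 1 μM drug for 24 h. They were trypsinized and washed, and nucleotides were extracted. ATP was quantified by reversed-phase ion-pair HPLC on a C18 column. Results are means ± standard errors.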

Test [22] concerns KB. Briefly: Cell cycle arrest in human KB cells assessed as accumulation at G2/M phase at 1 uM after 96 hrs by propidium iodide staining-based flow cytometry (reference value: 13.2%). It is filed as functional.
Test [23] has as its system KB. Briefly: Cytotoxicity against human KB cells expressing human RFC/FRalpha/PCFT after 96 hrs by CellTitre-Blue fluorescence assay. It is filed as functional, cell-based. A digest of the protocol:
as §2

For test [24], the system named is KB. The test can be described thus: Cytotoxicity against human KB cells expressing human RFC/FRalpha/PCFT after 96 hrs by CellTitre-Blue fluorescence assay in presence of thymidine/adenosine. In kind it is functional, cell-based. A digest of the protocol:
as §2

Test [25] is described as follows: Cytotoxicity against chinese hamster RT16 cells expressing human FRalpha after 96 hrs by CellTitre-Blue fluorescence assay. In kind it is functional, cell-based. The conditions noted are these: Cricetulus griseus, RT16, 96 h. A digest of the protocol: as §1
The subject of test [26] is KB. The test can be described thus: Induction of apoptosis in human KB cells assessed as viable cells at 1 uM after 96 hrs by Annexin V-FITC/7-AAD staining-based flow cytometry (RVB = 89.6%). It is filed as functional. The conditions noted are these: read-out: Activity.
Test [27] has as its system KB. Briefly: Cytotoxicity against human KB cells expressing human RFC/FRalpha/PCFT after 96 hrs by CellTitre-Blue fluorescence assay in presence of adenosine/AICA/thymidine. In kind it is functional, cell-based. A digest of the protocol: as §2
The test system of test [28] is KB. The test can be described thus: Cell cycle arrest in human KB cells assessed as accumulation at sub-G1 phase at 1 uM after 96 hrs by propidium iodide staining-based flow cytometry (reference value: 3.5%). It is filed as functional.

Bifunctional purine biosynthesis protein ATIC (Homo sapiens), sequence (P31939 whole entry, looked up): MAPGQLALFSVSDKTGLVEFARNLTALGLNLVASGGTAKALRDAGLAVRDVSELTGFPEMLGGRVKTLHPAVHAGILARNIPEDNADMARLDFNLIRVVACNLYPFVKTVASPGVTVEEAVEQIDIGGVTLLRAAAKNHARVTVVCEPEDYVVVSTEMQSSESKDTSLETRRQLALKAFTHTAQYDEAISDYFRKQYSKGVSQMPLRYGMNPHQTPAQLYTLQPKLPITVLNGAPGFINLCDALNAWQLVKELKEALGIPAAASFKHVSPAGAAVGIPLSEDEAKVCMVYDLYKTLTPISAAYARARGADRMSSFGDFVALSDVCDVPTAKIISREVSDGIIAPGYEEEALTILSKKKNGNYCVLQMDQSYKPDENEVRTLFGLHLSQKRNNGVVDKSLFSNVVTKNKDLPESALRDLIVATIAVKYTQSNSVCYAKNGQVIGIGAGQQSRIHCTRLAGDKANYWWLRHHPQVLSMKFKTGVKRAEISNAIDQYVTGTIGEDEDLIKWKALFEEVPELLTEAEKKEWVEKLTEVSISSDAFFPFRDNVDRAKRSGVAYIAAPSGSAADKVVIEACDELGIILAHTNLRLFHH
Folate receptor alpha (Homo sapiens), sequence (P15328 25-234 limits assumed): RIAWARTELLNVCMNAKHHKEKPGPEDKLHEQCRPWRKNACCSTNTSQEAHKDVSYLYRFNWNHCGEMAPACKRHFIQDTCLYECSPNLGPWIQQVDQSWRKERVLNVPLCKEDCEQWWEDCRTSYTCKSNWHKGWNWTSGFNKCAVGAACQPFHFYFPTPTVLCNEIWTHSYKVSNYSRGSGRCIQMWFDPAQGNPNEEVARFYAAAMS

Turning to `Nc1nc2[nH]cc(CCCc3ccc(C(=O)N[C@@H](CCC(=O)O)C(=O)O)cc3)c2c(=O)[nH]1`, the IC50 (in test [1]; in the test with R2 [3]; in test [5]) was more than 1000 nM each time. Further, the result in the test with KB [2] was inactive. Besides, the outcome in the test with KB [4] and in the test with KB [6] was Active.
For `CN(C)C(=N)NC(=N)N` [METFORMIN], the inhibition of growth at 10000 µM in the test on KB [7] turned out to be 32%. For the same compound, the inhibition (in general, the change of the read-out against control, counted positive when it falls) in test [8] is “inactive”.
On to `Nc1nc2[nH]c(CCCc3ccc(C(=O)N[C@@H](CCC(=O)O)C(=O)O)cc3)cc2c(=O)[nH]1`, for which the values for the IC50 (in test [9]; in [1]; with R2 [3]) were 649 nM, more than 1000 nM and more than 1000 nM, respectively.
`CN(Cc1cnc2nc(N)nc(N)c2n1)c1ccc(C(=O)N[C@@H](CCC(=O)O)C(=O)O)cc1` [METHOTREXATE]: in [10], the inhibition result was “inactive”. Besides, in [1], the IC50 (usually the point on the concentration scale where inhibition reaches its midpoint) was more than 1000 nM.
For the compound `Nc1nc2[nH]cc(CCCCCCc3ccc(C(=O)N[C@@H](CCC(=O)O)C(=O)O)cc3)c2c(=O)[nH]1`, the IC50 (in the test on R2 [11]; in test [1]; with R2 [3]; in test [5]) was more than 1000 nM each time.
In the case of `Nc1nc2[nH]cc(CCc3ccc(C(=O)N[C@@H](CCC(=O)O)C(=O)O)cc3)c2c(=O)[nH]1` [PEMETREXED], the Activity was determined as 47.8% in the test with KB [12]; 30.6% in the test on KB [15]; 4.56% in the test on KB [16]; 27.5% in the test on KB [18]; 0.271% in the test with KB [19]; 7.5% in the test with KB [22]. Further, in the test with KB [28], the Activity is 17.3%. Besides, the concentration for half-maximal inhibition (IC50) in test [13] is 11.7 nM; in the test on KB [17], 690 nM; in test [9] it was 30.6 nM; in test [1], more than 1000 nM; in the test on R2 [3] it was more than 1000 nM; in the test with KB [23] it was 9.94 nM. Moreover, the IC50 in test [25] was 18.2 nM; in [5] it was more than 1000 nM. Further, the inhibition entry in the test on KB [14] is “Dose-dependent effect”. Besides, the result in the test with KB [20] and in the test on KB [27] was Active. Moreover, the inhibition at 1 µM in the test with KB [21] was 60%. Moreover, in the test with KB [24], the result was inactive. In the test on KB [26], the viability at 1 µM was determined as 64.6%.
For the compound `Cc1nc(=O)c2cc(CN(C)c3ccc(C(=O)N[C@@H](CCC(=O)O)C(=O)O)s3)ccc2[nH]1` [RALTITREXED], the IC50 in test [1] was more than 1000 nM.

The record behind these values is ChEMBL document CHEMBL3102834, “Discovery of 5-substituted pyrrolo[2,3-d]pyrimidine antifolates as dual-acting inhibitors of glycinamide ribonucleotide formyltransferase and 5-aminoimidazole-4-carboxamide ribonucleotide formyltransferase in de novo purine nucleotide biosynthesis: implications of inhibiting …” (J Med Chem, 2013).
